Measured values reported in ChEMBL document CHEMBL1147958, “Evaluation of the anti-inflammatory and anti-nociceptive activities of novel synthesized melatonin analogues” (2007).

Assays:
[1] = tested on: Rattus norvegicus; assay: Inhibition of carrageenan-induced paw oedema in Sprague-Dawley rat at 5.13 mg/kg, sc after 1 hr; assay type: functional; details: read-out: Inhibition, route subcutaneous
How it was run: (§1)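 Rats (n = 6/group) got the test agent s.c. (0.5 mL) as a 30 min pretreatment. Oedema was induced by sub-plantar 1% lambda-carrageenan in saline into the right hind paw, with saline in the contralateral paw. Paw volume was measured by plethysmometer before injection and at 1, 2, 3 and 4 h, and expressed as % change from pre-drug values.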

[2] = tested on: Rattus norvegicus; assay: Inhibition of carrageenan-induced paw oedema in Sprague-Dawley rat at 5.13 mg/kg, sc after 2 hrs; assay type: functional; details: read-out: Inhibition, route subcutaneous; how it was run: as §1
[3] = tested on: Rattus norvegicus; assay: Inhibition of carrageenan-induced paw oedema in Sprague-Dawley rat at 5.13 mg/kg, sc after 3 hrs; assay type: functional; details: read-out: Inhibition, route subcutaneous; how it was run: as §1
[4] = tested on: Rattus norvegicus; assay: Inhibition of carrageenan-induced paw oedema in Sprague-Dawley rat at 5.13 mg/kg, sc after 4 hrs; assay type: functional; details: read-out: Inhibition, route subcutaneous; how it was run: as §1
[5] = tested on: Rattus norvegicus; assay: Antinociceptive activity in Sprague-Dawley rat at 5.13 mg/kg, sc assessed as increase in latency time after 1 hr by hot plate method; assay type: functional; details: route subcutaneous
How it was run: (§2)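 Rats (n = 6/group) were dosed s.c. 30 min before testing on a hot-plate held at 52 °C, 30 s cut-off. Reaction latency was read at 1 and 2 h and expressed as % increase over each group's pre-drug basal latency, with indomethacin as the reference control. Groups were compared by ANOVA and Duncan's test.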

[6] = tested on: Rattus norvegicus; assay: Antinociceptive activity in Sprague-Dawley rat at 5.13 mg/kg, sc assessed as increase in latency time after 2 hrs by hot plate method; assay type: functional; details: route subcutaneous; how it was run: as §2
[7] = tested on: Rattus norvegicus; assay: Antinociceptive activity in Sprague-Dawley rat assessed as inhibition of number of indomethacin-induced gastric lesions at 5.13 mg/kg, sc; assay type: functional; details: Stomach, route subcutaneous
How it was run: (§3)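 Sprague-Dawley rats (120–130 g, food and water ad libitum) got indomethacin 20 mg/kg s.c. to induce gastric mucosal damage, with the test agent given s.c. at the time of indomethacin injection. Rats were killed 24 h later. Stomachs were opened along the greater curvature, rinsed with saline, and lesions counted and severity-scored on a previously described scale. Results are % decrease versus the indomethacin control.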

[8] = tested on: Rattus norvegicus; assay: […] in Sprague-Dawley rat assessed as inhibition of indomethacin-induced gastric lesions severity at 5.13 mg/kg, sc; assay type: functional; details: Stomach, route subcutaneous; how it was run: as §3
[9] = tested on: Mus musculus; assay: Antinociceptive activity in Swiss Albino mouse assessed as inhibition of acetic acid-induced writhes per 30 min at 5.13 mg/kg, sc; details: 0.5 h, read-out: Inhibition
[10] = tested on: Rattus norvegicus; assay: Antinociceptive activity in sc dosed Sprague-Dawley rat assessed as increase in latency time after 1 hr by hot plate method; assay type: functional; how it was run: as §2
[11] = tested on: Rattus norvegicus; assay: Antinociceptive activity in sc dosed Sprague-Dawley rat assessed as increase in latency time after 2 hrs by hot plate method; assay type: functional; how it was run: as §2
[12] = tested on: Rattus norvegicus; assay: Inhibition of carrageenan-induced paw oedema in Sprague-Dawley rat at 4 mg/kg, sc after 1 hr; assay type: functional; details: read-out: Inhibition, route subcutaneous; how it was run: as §1
[13] = tested on: Rattus norvegicus; assay: Inhibition of carrageenan-induced paw oedema in Sprague-Dawley rat at 4 mg/kg, sc after 2 hrs; assay type: functional; details: read-out: Inhibition, route subcutaneous; how it was run: as §1
[14] = tested on: Rattus norvegicus; assay: Inhibition of carrageenan-induced paw oedema in Sprague-Dawley rat at 4 mg/kg, sc after 3 hrs; assay type: functional; details: read-out: Inhibition, route subcutaneous; how it was run: as §1
[15] = tested on: Rattus norvegicus; assay: Inhibition of carrageenan-induced paw oedema in Sprague-Dawley rat at 4 mg/kg, sc after 4 hrs; assay type: functional; details: read-out: Inhibition, route subcutaneous; how it was run: as §1
[16] = tested on: Rattus norvegicus; assay: Antinociceptive activity in Sprague-Dawley rat at 4 mg/kg, sc assessed as increase in latency time after 1 hr by hot plate method; assay type: functional; details: route subcutaneous; how it was run: as §2
[17] = tested on: Rattus norvegicus; assay: Antinociceptive activity in Sprague-Dawley rat at 4 mg/kg, sc assessed as increase in latency time after 2 hrs by hot plate method; assay type: functional; details: route subcutaneous; how it was run: as §2
[18] = tested on: Rattus norvegicus; assay: […] in Sprague-Dawley rat assessed as inhibition of number of indomethacin-induced gastric lesions at 4 mg/kg, sc; assay type: functional; details: Stomach, route subcutaneous; how it was run: as §3
[19] = tested on: Rattus norvegicus; assay: […] in Sprague-Dawley rat assessed as inhibition of indomethacin-induced gastric lesions severity at 4 mg/kg, sc; assay type: functional; details: Stomach, route subcutaneous; how it was run: as §3
[20] = tested on: Mus musculus; assay: Antinociceptive activity in Swiss Albino mouse assessed as inhibition of acetic acid-induced writhes per 30 min at 4 mg/kg, sc; details: 0.5 h, read-out: Inhibition

## COc1ccc2c(c1)c(CCNC(C)=O)c1n2C(=O)C=C1C
[1]
  inhibition in vivo at 5.13 mg/kg: 67.3%
[2]
  inhibition in vivo at 5.13 mg/kg: 59.4%
[3]
  inhibition in vivo at 5.13 mg/kg: 43%
[4]
  inhibition in vivo at 5.13 mg/kg: 28.8%
[5]
  Activity: 116.6%
[6]
  Activity: 144.6%
[7]
  inhibition in vivo at 5.13 mg/kg: 72.6%
[8]
  inhibition in vivo at 5.13 mg/kg: 82.6%
[9]
  inhibition in vivo at 5.13 mg/kg: 68.7%

## COc1ccc2c(c1)c(CC(=O)O)c(C)n2C(=O)c1ccc(Cl)cc1 [INDOMETHACIN]
[10]
  Activity: 176.7%
[11]
  Activity: 286.6%

## COc1ccc2[nH]cc(CCNC(C)=O)c2c1 [MELATONIN]
[12]
  inhibition in vivo at 4 mg/kg: 50.8%
[13]
  inhibition in vivo at 4 mg/kg: 50.1%
[14]
  inhibition in vivo at 4 mg/kg: 44.4%
[15]
  inhibition in vivo at 4 mg/kg: 30%
[16]
  Activity: 39.7%
[17]
  Activity: 96%
[18]
  inhibition in vivo at 4 mg/kg: 56.3%
[19]
  inhibition in vivo at 4 mg/kg: 69%
[20]
  inhibition in vivo at 4 mg/kg: 55.6%
